An excerpt weighted towards active compounds, which were near 2.3% of everything screened.
TRPC4 agonist: activators of mouse TRPC4 channel; B-score at 10 µM; HEK293 TRPC4beta/mu-opioid, Fluo4 calcium fluorescence; stronger effect = higher value; Q9QUQ5; actives 0.49% (n = 310,000);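 active = B-score above 5 SD of library B-scores, and initial fluorescence ratio not above library mean plus 5 SD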;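 note: positive B-score marks a calcium rise read as TRPC4 activation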
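system = HEK293 cells stably co-expressing mouse TRPC4beta and mu-opioid receptor | schedule = Fluo4 dye loading 45 min at room temperature, 110 s recording | measure = B-scored integrated calcium fluorescence ratio | signal = Fluo4 calcium-sensitive dye fluorescence, kinetic, 1 Hz baseline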
TRPC4 block: blocks the mouse TRPC4 cation channel | Q9QUQ5 | HEK293 TRPC4beta/mu-opioid, DAMGO-evoked Fluo4 calcium flux; stronger effect = lower value | B-score at 10 µM | actives 0.39% (n = 300,000);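 active = B-score over 3 SD under the library average, no early fluorescence shift, positive overall ratio signal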
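Material: HEK293 cells with stable TRPC4beta plus mu-opioid receptor expression / Probe or stimulus: DAMGO in two steps, submaximal then maximal / Compound: single concentration per test compound / Technique: kinetic Fluo4 fluorescence imaging of calcium influx / Read-out: per-well B score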
TRPC6 inhibitor: blocks the mouse TRPC6 cation channel; Q61143; actives 1.1% (n = 310,000); B-score at 10 µM; HEK293-TRPC6, membrane potential dye, ACh-evoked depolarization; stronger effect = lower value;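 active = B-score under library mean minus 3 SD, initial fluorescence not abnormally high, positive integrated signal ratio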;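 note: B-score derived from integrated fluorescence ratio over the kinetic read; more negative B-score means stronger inhibition of depolarization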
Target sequence (Q61143 whole entry, looked up): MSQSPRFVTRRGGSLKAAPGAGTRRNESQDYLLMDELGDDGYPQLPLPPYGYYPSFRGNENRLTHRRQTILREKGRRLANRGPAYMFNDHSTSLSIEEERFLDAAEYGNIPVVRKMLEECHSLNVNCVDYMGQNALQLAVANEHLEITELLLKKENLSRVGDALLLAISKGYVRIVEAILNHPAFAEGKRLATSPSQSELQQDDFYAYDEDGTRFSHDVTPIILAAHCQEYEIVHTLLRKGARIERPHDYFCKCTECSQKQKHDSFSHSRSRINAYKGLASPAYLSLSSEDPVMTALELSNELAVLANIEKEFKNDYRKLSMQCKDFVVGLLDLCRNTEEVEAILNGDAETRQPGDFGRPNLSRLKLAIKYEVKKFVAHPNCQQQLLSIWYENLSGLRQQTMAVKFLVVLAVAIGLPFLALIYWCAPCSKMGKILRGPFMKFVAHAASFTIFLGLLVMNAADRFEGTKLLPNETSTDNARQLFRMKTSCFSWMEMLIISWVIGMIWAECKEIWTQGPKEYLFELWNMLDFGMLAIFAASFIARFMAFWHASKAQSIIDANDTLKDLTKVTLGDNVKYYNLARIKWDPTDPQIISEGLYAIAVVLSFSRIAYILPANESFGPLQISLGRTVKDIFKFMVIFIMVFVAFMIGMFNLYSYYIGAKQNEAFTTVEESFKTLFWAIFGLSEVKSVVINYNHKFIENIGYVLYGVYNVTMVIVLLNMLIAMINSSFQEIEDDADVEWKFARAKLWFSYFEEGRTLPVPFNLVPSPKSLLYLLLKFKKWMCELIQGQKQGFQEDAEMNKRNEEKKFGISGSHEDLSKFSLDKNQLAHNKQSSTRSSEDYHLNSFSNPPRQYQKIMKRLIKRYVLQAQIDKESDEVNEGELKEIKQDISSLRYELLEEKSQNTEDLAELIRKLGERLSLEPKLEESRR
TRPC4 potent: TRPC4 (mouse) allosteric potentiation; AID 2227; Q9QUQ5; actives 0.42% (n = 310,000); B-score at 10 µM; HEK293 TRPC4beta/mu-opioid, DAMGO EC20, Fluo-4 Ca2+ flux; stronger effect = higher value;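 active = B-score of calcium response area above 5 SD of library B-scores, with initial fluorescence ratio within 5 SD of library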;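 note: B-score of integrated fluorescence ratio over time as area under calcium response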
TRPC6 activator: activators of mouse TRPC6 channel. actives 0.13% (n = 310,000). HEK293-TRPC6 membrane potential dye fluorescence; stronger effect = higher value. Q61143. B-score at 10 µM;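 active = B-score of the integrated fluorescence ratio above library mean plus 3 SD, and starting fluorescence ratio within library mean plus 5 SD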;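 note: higher score means more depolarization so channel activation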
TRPC4 sel inh 2: second check of whether TRPC6 inhibitors also affect mouse TRPC4. shares compounds with TRPC6 inhibitor. HEK293 TRPC4/MOR, membrane potential dye fluorescence; channel activated by saturating DAMGO dose. inhibition, % at 10 µM. actives 42% (n = 920). AID 2776;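 active = compounds whose fluorescence signal differed from control wells by over 3 SD, either direction, in both duplicate plates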
TRPC4 spec: selectivity of TRPC6 inhibitors: effect on mouse TRPC4 | activity change, negative = inhibition, % at 10 µM | actives 61% (n = 920) | AID 2777 | HEK293 TRPC4/mu-opioid, membrane potential fluorescence | shares compounds with TRPC6 inhibitor;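 active = rise or fall in signal beyond 3 SD of buffer-only wells in both replicate plates, either sign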;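 note: integrated kinetic ratio of fluorescence range over baseline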
HEK293 MPD ctr 2-1: second check of TRPC6 inhibitor effects in parental HEK293 cells; shares compounds with TRPC6 inhibitor; parental HEK293 membrane potential dye fluorescence; maximal acetylcholine challenge after compound addition; signal change vs control, % at 10 µM; actives 31% (n = 920); AID 2779;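 active = membrane potential signal moving either way by over 3 SD of the maximum-effect control, in both duplicate plates, meaning non-specific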
HEK293 MPD ctr-1: counter-screen for TRPC6 inhibitors: effect in parental HEK293 cells; actives 60% (n = 920); shares compounds with TRPC6 inhibitor; parental HEK293 membrane potential dye fluorescence; AID 2780; membrane potential signal change, % at 10 µM;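 active = membrane potential signal shifting up or down by more than 3 SD of buffer-only wells, on both duplicate plates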
HEK293 MPD ctr-2: counter-screen for TRPC6 modulators: effect in parental HEK293 cells; shares compounds with TRPC6 inhibitor; membrane potential dye fluorescence; membrane potential signal change, % at 10 µM; actives 51% (n = 2,400);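 active = membrane potential signal moves up or down beyond 5 SD from buffer-only wells, on both duplicate plates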
HEK293 MPD ctr 2-2: second check of TRPC6 modulator effects in parental HEK293 cells; shares compounds with TRPC6 inhibitor; membrane potential dye fluorescence; after compound, maximal acetylcholine stimulation; inhibition, % at 10 µM; actives 14% (n = 2,400); AID 488926;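 active = membrane potential signal drops by more than 5 SD from the mean control signal, in both duplicate plates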;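 note: plate controls were acetylcholine ECmax control wells for no effect and buffer only wells for full effect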
TRPC4 ctr mod: selectivity of TRPC6 modulators against mouse TRPC4. AID 488927. percent change from control (negative = decrease, positive = increase), % at 10 µM. actives 69% (n = 2,400). shares compounds with TRPC6 inhibitor. HEK293 TRPC4/mu-opioid, membrane potential fluorescence;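 active = membrane potential signal moved up or down beyond 5 SD of buffer control wells, in both duplicate plates, actives on both sides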;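 note: plate controls were assay buffer wells for no effect and DAMGO maximal-effect wells for full effect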
TRPC4 ctr inh 2: mouse TRPC4 off-target activity of TRPC6 modulators, second screen; HEK293 TRPC4/mu-opioid, membrane potential dye fluorescence; stimulated with maximal-effect DAMGO; inhibition, % at 10 µM; shares compounds with TRPC6 inhibitor; AID 488928; actives 55% (n = 2,400);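 active = drop in membrane potential signal beyond 5 SD of the control wells in both duplicate plates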;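 note: TRPC4 counter screen for TRPC6 hits run under conditions tuned for TRPC6 not TRPC4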
TRPC6 block conf: confirmation of mouse TRPC6 inhibitors; shares compounds with TRPC6 inhibitor; HEK293-TRPC6, membrane potential dye, ACh-evoked depolarization; inhibition, % at 10 µM; actives 43% (n = 3,300); AID 488960;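 active = fluorescence ratio falls more than 5 SD below the full-stimulation control mean, in both duplicate runs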;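 note: integrated fluorescence ratio of peak minus minimum over baseline after agonist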
TRPC6 act conf: mouse TRPC6 activator confirmation | activation, % at 10 µM | shares compounds with TRPC6 inhibitor | actives 11% (n = 2,800) | HEK293-TRPC6 membrane potential dye fluorescence, FDSS;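 active = ratio signal rise beyond 5 SD above unstimulated control wells' mean, seen in both duplicate runs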;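 note: plate controls were buffer EC0 wells for no effect and acetylcholine ECmax response for full effect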
Active calls of the source: *; i = inactive; / = no result given.

SMILES	TRPC4 agonist	TRPC4 block	TRPC6 inhibitor	TRPC4 potent	TRPC6 activator	HEK293 MPD ctr-2	HEK293 MPD ctr 2-2	TRPC4 ctr mod	TRPC4 ctr inh 2	TRPC6 block conf	TRPC6 act conf	others
O=C(CSc1nn(-c2ccccc2)c(=S)s1)Nn1cnnc1	i	i	i	i	i	/	/	/	/	/	/
Cc1ccc(S(=O)(=O)CCc2ccncc2)cc1	i	i	i	i	i	/	/	/	/	/	/
CC(C)(C)NC(=O)COC(=O)CCC(=O)c1cccs1	i	i	i	i	i	/	/	/	/	/	/
CCC[N+]1(CC#CCC(c2ccccc2)c2ccccc2)CCCCC1	i	i	-5.21*	i	i	i	i	11.5%*	i	42.0%*	i
Cc1ccc2nc(CCl)[n+]([O-])c(-c3ccccc3)c2c1	i	i	i	i	i	/	/	/	/	/	/
COC(=O)[C@@]12CCCCN1[C@H](c1ccc(-c3ccc(F)cc3)cc1)[C@@H]1C(=O)N(C)C(=O)[C@@H]12	i	i	i	i	i	/	/	/	/	/	/
Cc1cccc(C)c1OCC(O)CN1CCC(CN2C(=O)c3cccc4cccc(c34)C2=O)CC1 (configuration not stated)	i	i	-8.35*	i	i	/	/	/	/	64.4%*	i	TRPC4 sel inh 2=39.5%*;TRPC4 spec=-18.2%*;HEK293 MPD ctr 2-1=i;HEK293 MPD ctr-1=-200.0%*
CCOC(=O)/C(=N\Nc1cc(Cl)ccc1Cl)N1CCN(CC)CC1	i	i	i	i	i	/	/	/	/	/	/
Cc1ccc([N+](=O)[O-])cc1NC(=O)CSc1nncn1-c1ccccn1	i	i	i	i	i	/	/	/	/	/	/
Cc1ccc(S(=O)(=O)N2CCC(Oc3cccc(C(F)(F)F)c3)CC2)cc1	i	i	-7.34*	i	i	/	/	/	/	i	/	TRPC4 sel inh 2=i;TRPC4 spec=i;HEK293 MPD ctr 2-1=i;HEK293 MPD ctr-1=i
Cc1nc(NCCCn2ccnc2)c2ccccc2n1	i	i	-7.69*	i	i	-237.0%*	61.0%*	-38.5%*	38.5%*	52.5%*	i
Cc1ccc(-n2ncc(C(=O)Nc3cc(Cl)cc(Cl)c3)c2C2CCNCC2)cc1C	i	i	-6.87*	i	i	/	/	/	/	i	i	TRPC4 sel inh 2=63.5%*;TRPC4 spec=-12.1%*;HEK293 MPD ctr 2-1=i;HEK293 MPD ctr-1=i
CCOc1cc(CNn2cnnc2)cc(Cl)c1OCC(=O)NC(C)(C)C	i	i	i	i	i	/	/	/	/	/	/
CC(O)CNCCNCc1c(OCc2ccccc2)ccc2ccccc12 (configuration not stated)	i	i	-7.9*	i	i	/	/	/	/	65.7%*	i	TRPC4 sel inh 2=28.0%*;TRPC4 spec=-9.5%*;HEK293 MPD ctr 2-1=i;HEK293 MPD ctr-1=i
CC(NC(=O)c1ccc2c(c1)OCCO2)c1ccc(S(N)(=O)=O)cc1 (configuration not stated)	i	i	i	i	i	/	/	/	/	/	/
CC(C)CC(=O)C1=C(O)C(=O)N(Cc2ccccc2)C1c1ccccc1 (configuration not stated)	i	i	i	i	i	/	/	/	/	/	/
Cc1ccc2nc(CSc3nnc(-c4ccco4)o3)cc(=O)n2c1	i	i	-5.33*	i	i	i	i	i	i	i	/
Cc1ccc(NC(=O)CCC(=O)n2nc(C)cc2C)c(C)c1	i	i	-5.88*	i	i	i	i	i	i	i	i
O=c1c(N=Nc2ccc(O)cc2)c(-c2ccccc2)[nH]n1-c1ccc([N+](=O)[O-])cc1	i	i	i	i	i	/	/	/	/	/	/
O=C1CCC([N+](=O)[O-])C(C2CC=CCC2)N1 (configuration not stated)	i	i	i	i	i	/	/	/	/	/	/
O=C(Nc1ccccc1C(=O)N1CCCCC1)c1cccs1	i	i	i	i	i	/	/	/	/	/	/
COc1ccc(-n2c(O)c(/C=N/NS(=O)(=O)c3cc(C)ccc3C)c3ccccc3c2=O)cc1OC	i	i	i	i	i	/	/	/	/	/	/
COCCCNc1nc(-c2ccncc2)nc2ccccc12	i	i	i	i	i	/	/	/	/	/	/
CCCCCCN1C=CC=C/C1=C\C=C(C#N)C#N	i	i	i	i	13.1*	253.0%*	i	75.0%*	i	i	101.5%*
COc1ccc(NC(=O)CSc2nnc(C3CCCCC3)n2N)c(OC)c1	i	i	-6.72*	i	i	i	i	i	i	i	i
CCc1nccn1CCC(=O)N1CCCC(Nc2ccc(F)cc2)C1 (configuration not stated)	i	i	-7.58*	i	i	i	i	12.0%*	i	i	/
Cc1cccc(-c2nc(CN3CCCC(C(=O)NC4CCC(C)CC4)C3)c(C)o2)c1 (configuration not stated)	i	i	-6.55*	i	i	182.5%*	i	33.0%*	46.5%*	i	/
